According to ChEMBL document CHEMBL1141585, “5,5,6-Fused tricycles bearing imidazole and pyrazole 6-methylidene penems as broad-spectrum inhibitors of beta-lactamases” (Bioorg Med Chem, 2008):

Experiments:
Escherichia coli [1] = experiment: Antimicrobial activity against Escherichia coli GC 2203 after 18 to 24 hrs by broth microdilution method; format: functional
Procedure, shortened: (§1)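 CLSI broth microdilution in Mueller–Hinton II broth. Serial dilutions of piperacillin alone or piperacillin plus inhibitor; inoculum 10⁵ CFU/ml. Piperacillin + tazobactam run as comparator. MIC read as endpoint.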

Escherichia coli [2] = experiment: Antimicrobial activity against Escherichia coli GC 2920 expressing IRT2 beta-lactamase after 18 to 24 hrs by broth microdilution method; format: functional; procedure, shortened: as §1
Enterobacter cloacae [3] = experiment: Antimicrobial activity against Enterobacter cloacae GC 1477 expressing AmpC beta-lactamase after 18 to 24 hrs by broth microdilution method; format: functional; procedure, shortened: as §1
[4] = Inhibition of AmpC beta-lactamase
Procedure, shortened: (§2)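 Spectrophotometric β-lactamase inhibition assay (Bush method) with nitrocefin as substrate. Tazobactam standard included in each experiment. IC₅₀ derived by curve fitting.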

Staphylococcus aureus = experiment: Antimicrobial activity against Staphylococcus aureus GC 2216 after 18 to 24 hrs by broth microdilution method; format: functional; procedure, shortened: as §1
Enterobacter cloacae [5] = experiment: Antimicrobial activity against Enterobacter cloacae GC 4142 expressing AmpC beta-lactamase after 18 to 24 hrs by broth microdilution method; format: functional; procedure, shortened: as §1
[6] = Inhibition of Imi1 beta lactamase
[7] = Inhibition of TEM1 beta-lactamase; procedure, shortened: as §2
Escherichia coli [8] = experiment: Antimicrobial activity against Escherichia coli GC 2804 expressing imp beta-lactamase after 18 to 24 hrs by broth microdilution method; format: functional; procedure, shortened: as §1
Escherichia coli [9] = experiment: Antimicrobial activity against Escherichia coli GC 2253 expressing IRT2 beta-lactamase after 18 to 24 hrs by broth microdilution method; format: functional; procedure, shortened: as §1
Enterobacter cloacae [10] = experiment: Antimicrobial activity against Enterobacter cloacae GC 1475 expressing P99 beta-lactamase after 18 to 24 hrs by broth microdilution method; format: functional; procedure, shortened: as §1
Pseudomonas aeruginosa = experiment: Antimicrobial activity against Pseudomonas aeruginosa GC 1764 expressing AmpC beta-lactamase after 18 to 24 hrs by broth microdilution method; format: functional; procedure, shortened: as §1
Escherichia coli [11] = experiment: Antimicrobial activity against Escherichia coli GC 2905 expressing P99 beta-lactamase after 18 to 24 hrs by broth microdilution method; format: functional; procedure, shortened: as §1
Escherichia coli [12] = experiment: Antimicrobial activity against Escherichia coli GC 2844 after 18 to 24 hrs by broth microdilution method; format: functional; procedure, shortened: as §1
Enterobacter cloacae [13] = experiment: Antimicrobial activity against Enterobacter cloacae GC 6991 expressing AmpC beta-lactamase after 18 to 24 hrs by broth microdilution method; format: functional; procedure, shortened: as §1
[14] = test system: Stenotrophomonas maltophilia; experiment: Antimicrobial activity against Stenotrophomonas maltophilia GC 1721 expressing L1 beta-lactamase after 18 to 24 hrs by broth microdilution method; format: functional; procedure, shortened: as §1
Escherichia coli [15] = experiment: Antimicrobial activity against Escherichia coli GC 2847 expressing TEM1 beta-lactamase after 18 to 24 hrs by broth microdilution method; format: functional; procedure, shortened: as §1
Escherichia coli [16] = experiment: Antimicrobial activity against Escherichia coli GC 2883 expressing OXA10 and PSE2 beta-lactamase after 18 to 24 hrs by broth microdilution method; format: functional; procedure, shortened: as §1
Escherichia coli [17] = experiment: Antimicrobial activity against Escherichia coli GC 2906 expressing Imi1 beta-lactamase after 18 to 24 hrs by broth microdilution method; format: functional; procedure, shortened: as §1
Escherichia coli [18] = experiment: Antimicrobial activity against Escherichia coli GC 2894 expressing AmpC beta-lactamase after 18 to 24 hrs by broth microdilution method; format: functional; procedure, shortened: as §1
Serratia marcescens [19] = experiment: Antimicrobial activity against Serratia marcescens GC 1781 expressing Sme1 and AmpC beta-lactamase after 18 to 24 hrs by broth microdilution method; format: functional; procedure, shortened: as §1
Escherichia coli [20] = experiment: Antimicrobial activity against Escherichia coli GC 2805 expressing CcrA beta-lactamase after 18 to 24 hrs by broth microdilution method; format: functional; procedure, shortened: as §1
Serratia marcescens [21] = experiment: Antimicrobial activity against Serratia marcescens GC 4132 expressing AmpC beta-lactamase after 18 to 24 hrs by broth microdilution method; format: functional; procedure, shortened: as §1
Escherichia coli [22] = experiment: Antibacterial efficacy against Escherichia coli LSU 80-8 infected ip dosed CD1 mouse model; format: functional
Procedure, shortened: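 Female CD-1 mice, five per dose level, five dose levels per compound. Lethal intraperitoneal challenge (10–100 LD₅₀), then intravenous piperacillin alone or piperacillin plus inhibitor at a 4:1 (Pip:Inhibitor) ratio. Survival read at 7 days; ratios from three separate tests pooled; ED₅₀ by probit analysis.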

| SMILES | MIC (Escherichia coli [1]) [mg/L] | MIC (Escherichia coli [2]) [mg/L] | MIC (Enterobacter cloacae [3]) [mg/L] | IC50 [4] [nM] | MIC (Staphylococcus aureus) [mg/L] | MIC (Enterobacter cloacae [5]) [mg/L] | IC50 [7] [nM] | MIC (Escherichia coli [8]) [mg/L] | MIC (Escherichia coli [9]) [mg/L] | MIC (Enterobacter cloacae [10]) [mg/L] | MIC (Pseudomonas aeruginosa) [mg/L] | MIC (Escherichia coli [11]) [mg/L] | MIC (Escherichia coli [12]) [mg/L] | MIC (Enterobacter cloacae [13]) [mg/L] | MIC [14] [mg/L] | MIC (Escherichia coli [15]) [mg/L] | MIC (Escherichia coli [16]) [mg/L] | MIC (Escherichia coli [17]) [mg/L] | MIC (Escherichia coli [18]) [mg/L] | MIC (Serratia marcescens [19]) [mg/L] | other results |
| --- | --- | --- | --- | --- | --- | --- | --- | --- | --- | --- | --- | --- | --- | --- | --- | --- | --- | --- | --- | --- | --- |
| CCOC(=O)N1CCc2c(oc3cc(/C=C4/C(=O)N5C(C(=O)[O-])=CS[C@H]45)nn23)C1.[Na+] | 2 | 4 | > 64 | 4 | 16 | 64 | 1.2 | < 0.06 | 16 | 64 | > 64 | 32 | 2 | 64 | > 64 | 32 | 8 | 64 | 64 | 2 | IC50 [6]: 98 nM; MIC (Escherichia coli [20]): > 64 mg/L; MIC (Serratia marcescens [21]): 8 mg/L |
| O=C([O-])C1=CS[C@@H]2/C(=C\c3cc4oc5c(n4n3)CCOC5)C(=O)N12.[Na+] | 4 | 2 | 64 | 4 | 16 | 32 | 4.3 | < 0.06 | 16 | 32 | 32 | 16 | 2 | 16 | > 64 | 32 | 8 | 8 | 16 | 2 | IC50 [6]: 140 nM; MIC (Escherichia coli [20]): > 64 mg/L; MIC (Serratia marcescens [21]): 8 mg/L |
| O=C([O-])C1=CS[C@@H]2/C(=C/c3cc4oc5c(n4n3)CCOC5)C(=O)N12.[Na+] | 2 | 8 | > 64 | 53 | 64 | > 64 | 150 | 0.12 | 32 | 32 | 64 | 32 | 2 | 32 | > 64 | > 64 | 16 | 64 | 32 | 4 | IC50 [6]: 2900 nM; MIC (Escherichia coli [20]): > 64 mg/L; MIC (Serratia marcescens [21]): 32 mg/L |
| O=C([O-])C1=CS[C@@H]2/C(=C\c3cn4c5c(sc4n3)CCC5)C(=O)N12.[Na+] | 2 | 2 | 16 | 2.1 | 2 | 4 | 1.4 | < 0.06 | 8 | 4 | 2 | 4 | 2 | 16 | > 64 | 4 | 2 | 2 | 2 | 1 | ED50 (Escherichia coli [22]): 19 mg/kg; MIC (Escherichia coli [20]): > 64 mg/L; MIC (Serratia marcescens [21]): 2 mg/L |
| O=C([O-])C1=CS[C@@H]2/C(=C\c3cn4c(n3)nc3n4CCCC3)C(=O)N12.[Na+] | 1 | 2 | > 64 | 1.4 | 0.25 | 8 | 2.4 | < 0.06 | 16 | 2 | 32 | 2 | 2 | 16 | > 64 | 8 | 2 | 64 | 2 | 0.5 | IC50 [6]: 14 nM; ED50 (Escherichia coli [22]): 32.5 mg/kg; MIC (Escherichia coli [20]): > 64 mg/L; MIC (Serratia marcescens [21]): 1 mg/L |
| CCN1CCN(C(=O)N[C@@H](C(=O)N[C@@H]2C(=O)N3[C@@H]2SC(C)(C)[C@@H]3C(=O)O)c2ccccc2)C(=O)C1=O [PIPERACILLIN] |  |  |  |  |  |  |  |  |  |  |  |  |  |  |  |  |  |  |  |  | ED50 (Escherichia coli [22]): > 128 mg/kg |
| O=C([O-])C1=CS[C@@H]2/C(=C\c3cc4oc5c(n4n3)CCCC5)C(=O)N12.[Na+] | 2 | 4 | 64 | 5.5 | 16 | 32 | 4 | < 0.06 | 16 | 32 | 64 | 32 | 2 | 32 | > 64 | 16 | 8 | 4 | 32 | 2 | IC50 [6]: 160 nM; MIC (Escherichia coli [20]): > 64 mg/L; MIC (Serratia marcescens [21]): 8 mg/L |
| Cn1c2ccccc2n2cc(/C=C3/C(=O)N4C(C(=O)[O-])=CS[C@H]34)nc12.[Na+] | 2 | 4 | > 64 | 16 | 64 | > 64 | 24 | < 0.06 | 32 | 64 | 64 | 32 | 4 | 32 | > 64 | > 64 | 64 | 16 | 32 | 2 | IC50 [6]: 50 nM; MIC (Escherichia coli [20]): > 64 mg/L; MIC (Serratia marcescens [21]): 16 mg/L |
